The record followed here is ChEMBL document CHEMBL1155302, “Crystal structure, antitumour and antimetastatic activities of disubstituted fused 1,2,4-triazinones” (Bioorg Med Chem Lett, 2009).

The nature of series [1]: Cytotoxicity against human HSF cells assessed as cell viability at 50 uM after 24 hrs by MTT assay relative to control. Format: cell-based. Conditions: read-out: Activity. In outline:
(§1)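 Primary skin fibroblasts were obtained by trypsinizing a healthy forearm skin fragment and grown in DMEM with 10% FBS, penicillin and streptomycin at 37 °C, 5% CO2. Cells were plated at 1 × 10⁵ per well to confluence, then exposed for 24 h to 1, 50 or 100 µM compound diluted from DMSO. MTT viability was read at 570 nm as % of medium control, mean SD of at least three independent measurements.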

For series [2], the system named is RPMI-8226. The series can be described thus: Antitumor activity against human RPMI8226 cells assessed as cell viability at 100 uM after 24 hrs by MTT assay relative to control. Conditions: RPMI-8226, 24 h, read-out: Activity. The series is classed as functional. In outline:
(§2)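 RPMI 8226 peripheral blood myeloma cells were treated with 1, 50 or 100 µM compound (DMSO stock diluted into medium) for 24 h. Viability was measured by MTT reduction (SDI test), with solubilized formazan read at 570 nm. Results are % of medium-alone control, mean SD of at least three independent measurements.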
In general terms: Tetrazolium assays rely on reduction of a dye to a coloured formazan, in cell work by metabolically active cells.

The test system of series [3] is RPMI-8226. The series can be described thus: Antitumor activity against human RPMI8226 cells assessed as cell viability at 50 uM after 24 hrs by MTT assay relative to control. The series is classed as functional. The following applies: RPMI-8226, 24 h, read-out: Activity. In outline:
as §2

Series [4] has as its system RPMI-8226. The series can be described thus: Antitumor activity against human RPMI8226 cells assessed as cell viability at 1 uM after 24 hrs by MTT assay relative to control. Format: functional. Conditions: RPMI-8226, 24 h, read-out: Activity. In outline:
as §2

A short description of series [5]: Cytotoxicity against human HSF cells assessed as cell viability at 100 uM after 24 hrs by MTT assay relative to control. Format: cell-based. Conditions: read-out: Activity. In short, it runs like this:
as §1

Series [6] is described as follows: Antimetastatic activity against human HeLaB cells assessed as inhibition of cell motility at 25 uM after 24 hrs relative to control. The series is classed as functional. Further details: scale not given: the % may be the effect or the level left. In outline:
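HeLa B cervix carcinoma cells were exposed to 25 µM compound or to culture medium alone for 24 h in a wound-migration (cell motility) assay. Cells migrating into the wound area were scored, and motility was expressed as % of the medium-only control (100%).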

Series [7] in a line: Cytotoxicity against human HSF cells assessed as cell viability at 1 uM after 24 hrs by MTT assay relative to control. The series is classed as cell-based. Conditions: read-out: Activity. In short, it runs like this: as §1

As to `O=c1c(-c2ccccc2)nnc2n1CCN2c1ccccc1Cl`, the viability at 24 h, 50 µM in series [1] was 104%. Also, the viability at 100 µM in series [2] is 101%. In addition, in series [3], the viability at 50 µM was 103%. Besides, the viability at 1 µM in series [4] is 103%. The viability at 24 h, 100 µM in series [5] turned out to be 104%. Moreover, the Activity in series [6] is 59%. Also, the viability at 24 h, 1 µM in series [7] was 108%.

Regarding `COc1ccc(N2CCn3c2nnc(-c2ccccc2)c3=O)cc1`, the viability at 24 h, 50 µM in series [1] is 64%. Also, the viability at 100 µM in series [2] worked out at 43%. Further, the viability at 50 µM in series [3] came to 57%. Also, the viability at 1 µM in series [4] was determined as 106%. Moreover, in series [5], the viability at 24 h, 100 µM came out at 73%. Further, the Activity in series [6] turned out to be 59%. Moreover, the viability at 24 h, 1 µM in series [7] came out at 88%.

`O=c1c(-c2ccccc2)nnc2n1CCN2c1cc(Cl)ccc1Cl`: the viability at 24 h, 50 µM in series [1] was 31%. The viability at 100 µM in series [2] is 41%. Further, the viability at 50 µM in series [3] worked out at 43%. In addition, the viability at 1 µM in series [4] was determined as 109%. Further, the viability at 24 h, 100 µM in series [5] is 17%. The Activity in series [6] is given as 103%. The viability at 24 h, 1 µM in series [7] worked out at 87%.

As to `O=c1c(-c2ccccc2)nnc2n1CCN2c1cccc(Cl)c1`, the viability at 24 h, 50 µM in series [1] is 85%. Also, in series [2], the viability at 100 µM stood at 60%. Further, in series [3], the viability at 50 µM was 70%. In series [4], the viability at 1 µM was 105%. The viability at 24 h, 100 µM in series [5] came out at 88%. For the same compound, in series [6], the Activity is reported as 52%. In addition, in series [7], the viability at 24 h, 1 µM came to 108%.

In the case of `O=c1c(-c2ccccc2)nnc2n1CCN2c1ccc(Cl)cc1`, the viability at 24 h, 50 µM in series [1] stood at 96%. For the same compound, the viability at 100 µM in series [2] was 39%. Also, the viability at 50 µM in series [3] was determined as 56%. For the same compound, the viability at 1 µM in series [4] stood at 101%. The viability at 24 h, 100 µM in series [5] was found to be 102%. Moreover, the Activity in series [6] turned out to be 50%. Further, in series [7], the viability at 24 h, 1 µM is 104%.

In the case of `O=c1c(-c2ccccc2)nnc2n1CCN2c1ccc(Cl)c(Cl)c1`, the viability at 24 h, 50 µM in series [1] stood at 48%. Moreover, the viability at 100 µM in series [2] was 58%. Besides, the viability at 50 µM in series [3] is 69%. Besides, the viability at 1 µM in series [4] was determined as 108%. Moreover, in series [5], the viability at 24 h, 100 µM was determined as 47%. Besides, in series [6], the Activity was determined as 90%. For the same compound, the viability at 24 h, 1 µM in series [7] came out at 93%.

Turning to `Cc1cccc(N2CCn3c2nnc(-c2ccccc2)c3=O)c1`, the viability at 24 h, 50 µM in series [1] came out at 94%. Further, in series [2], the viability at 100 µM turned out to be 71%. In series [3], the viability at 50 µM was found to be 79%. Besides, in series [4], the viability at 1 µM is 107%. Besides, in series [5], the viability at 24 h, 100 µM came out at 88%. Further, the Activity in series [6] is reported as 68%. Further, the viability at 24 h, 1 µM in series [7] is 100%.
